Measured values taken from ChEMBL document CHEMBL1821564, “3-Acetyl-2,5-diaryl-2,3-dihydro-1,3,4-oxadiazoles: a new scaffold for the selective inhibition of monoamine oxidase B” (J Med Chem, 2011).

Tests used:
[1] = target: T1, Amine oxidase [flavin-containing] A (Homo sapiens, UniProt P21397); assay: Inhibition of human recombinant MAO-A activity expressed in BTI-TN-5B1-4 insect cells at 100 uM using p-tyramine substrate by Amplex Red MAO assay; details: bti-tn-5b1-4, 100 µM
T1 sequence (P21397 whole entry): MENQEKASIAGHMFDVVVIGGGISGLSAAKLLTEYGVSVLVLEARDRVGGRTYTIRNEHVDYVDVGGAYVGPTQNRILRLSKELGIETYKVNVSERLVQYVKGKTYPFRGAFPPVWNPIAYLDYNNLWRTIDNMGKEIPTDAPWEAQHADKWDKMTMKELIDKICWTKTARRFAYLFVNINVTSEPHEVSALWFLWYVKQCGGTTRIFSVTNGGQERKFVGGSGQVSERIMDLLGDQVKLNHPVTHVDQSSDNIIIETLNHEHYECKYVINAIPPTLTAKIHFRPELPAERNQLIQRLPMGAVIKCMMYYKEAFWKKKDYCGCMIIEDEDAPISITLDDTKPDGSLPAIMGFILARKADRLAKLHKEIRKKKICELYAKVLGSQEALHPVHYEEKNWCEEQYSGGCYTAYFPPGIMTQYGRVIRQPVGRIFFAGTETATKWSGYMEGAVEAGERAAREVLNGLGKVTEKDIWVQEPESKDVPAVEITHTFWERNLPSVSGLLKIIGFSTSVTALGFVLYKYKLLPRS
Procedure, shortened: (§1)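 Microsomal hMAO-A or hMAO-B from baculovirus-infected BTI-TN-5B1-4 insect cells, with p-tyramine substrate. H2O2 production was read with the Amplex Red reagent. Highest concentration tested was 100 μM, limited by precipitation. Compounds were checked for no direct reaction with Amplex Red. IC50 is the mean ± SEM of five experiments.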

[2] = target: T2, Amine oxidase [flavin-containing] B (Homo sapiens, UniProt P27338); assay: Inhibition of human recombinant MAO-B expressed in BTI-TN-5B1-4 insect cells using p-tyramine substrate by Amplex Red MAO assay; procedure, shortened: as §1
T2 sequence (P27338 whole entry): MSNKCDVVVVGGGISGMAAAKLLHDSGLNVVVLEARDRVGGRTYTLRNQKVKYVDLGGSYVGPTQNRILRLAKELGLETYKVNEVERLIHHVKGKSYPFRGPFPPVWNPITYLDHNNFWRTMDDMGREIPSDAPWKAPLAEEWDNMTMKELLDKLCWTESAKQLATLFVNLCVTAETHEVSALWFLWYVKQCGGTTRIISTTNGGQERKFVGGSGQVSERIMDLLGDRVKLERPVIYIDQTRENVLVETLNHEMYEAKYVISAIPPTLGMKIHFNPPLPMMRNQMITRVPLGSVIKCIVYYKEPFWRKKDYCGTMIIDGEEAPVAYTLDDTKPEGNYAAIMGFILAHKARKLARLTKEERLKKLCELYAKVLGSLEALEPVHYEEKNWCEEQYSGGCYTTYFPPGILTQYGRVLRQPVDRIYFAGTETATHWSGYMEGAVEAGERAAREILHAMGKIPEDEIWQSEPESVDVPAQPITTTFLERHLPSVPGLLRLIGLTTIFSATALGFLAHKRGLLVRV

Homo sapiens = organism: Homo sapiens; assay: Selectivity index, ratio of IC50 for human recombinant MAO-A to IC50 for human recombinant MAO-B
[3] = target: T2, Amine oxidase [flavin-containing] B; assay: Inhibition of human recombinant MAO-B expressed in BTI-TN-5B1-4 insect cells at 100 uM using p-tyramine substrate by Amplex Red MAO assay; details: bti-tn-5b1-4, 100 µM; procedure, shortened: as §1

Row | SMILES | inhibition (INH) [1] | IC50 [2] [µM] | Ratio IC50 (Homo sapiens) | inhibition (INH) [3] | IC50 ([2]; bti-tn-5b1-4) [µM]
1 | COc1ccc(C2OC(c3ccccc3)=NN2C(C)=O)cc1 (stereo not given) | Not Active | 5.16 | > 19 | – | –
2 | CC(=O)N1N=C(c2ccncc2)OC1c1ccc(C)cc1 (stereo not given) | Not Active | – | – | Not Active | –
3 | CC(=O)N1N=C(c2ccccc2)OC1c1ccc(F)cc1 (stereo not given) | Not Active | 9.53 | > 10 | – | –
4 | CC(=O)N1N=C(c2ccccc2)OC1c1ccc(C)cc1 (stereo in doubt; 4y) [listing 1 of 2 here] | Not Active | 19.4 | – | – | –
5 | CC(=O)N1N=C(c2ccncc2)OC1c1ccccc1 (stereo not given) | Not Active | – | – | Not Active | –
6 | CC(=O)N1N=C(c2ccccc2)OC1c1ccc(C)cc1 (racemic) [listing 1 of 2 here] | – | – | > 5.2 | – | –
7 | CC(=O)N1N=C(c2ccccc2)OC1c1ccc(N(C)C)cc1 (stereo not given) | Not Active | – | – | Not Active | –
8 | CC(=O)N1N=C(c2ccccc2)O[C@@H]1c1ccc(C)cc1 | Not Active | 8.46 | > 12 | – | –
9 | CC(=O)N1N=C(c2ccc(C)cc2)OC1c1ccc(Cl)cc1Cl (stereo not given) | Not Active | – | – | Not Active | –
10 | CC(=O)N1N=C(c2ccncc2)OC1c1ccc(N(C)C)cc1 (stereo not given) | Not Active | 46.8 | > 2.14 | – | –
11 | COc1ccc(C2OC(c3ccncc3)=NN2C(C)=O)cc1 (stereo not given) | Not Active | – | – | Not Active | –
12 | CC(=O)N1N=C(c2ccc(C)cc2)OC1c1ccccc1 (stereo not given) | Not Active | – | – | Not Active | –
13 | CC(=O)N1N=C(c2ccccc2)OC1c1ccc(C)cc1 (stereo in doubt; 4y) [listing 2 of 2 here] | – | – | > 5.2 | – | –
14 | CC(=O)N1N=C(c2ccccc2)OC1c1ccccc1 (stereo not given) | Not Active | – | – | Not Active | –
15 | CC(=O)N1N=C(c2ccncc2)OC1c1ccc(Cl)cc1Cl (stereo not given) | Not Active | – | – | Not Active | –
16 | CC(=O)N1N=C(c2ccccc2)O[C@H]1c1ccc(C)cc1 | Not Active | – | – | Not Active | –
17 | COc1ccc(C2OC(c3ccc(C)cc3)=NN2C(C)=O)cc1OC (stereo not given) | Not Active | – | – | Not Active | –
18 | CC(=O)N1N=C(c2ccccc2)OC1c1ccc(C)cc1 (racemic) [listing 2 of 2 here] | – | – | – | – | 19.4
19 | COc1ccc(C2OC(c3ccncc3)=NN2C(C)=O)cc1OC (stereo not given) | Not Active | – | – | Not Active | –

Other lines, results leading:

Row | inhibition (INH) [1] | IC50 [2] [µM] | Ratio IC50 (Homo sapiens) | inhibition (INH) [3] | IC50 ([2]; bti-tn-5b1-4) [µM] | SMILES
20 | Not Active | – | – | Not Active | – | COc1ccc(C2=NN(C(C)=O)C(c3ccc(Cl)cc3)O2)cc1 (stereo not given)
21 | – | – | – | – | 0.115 | CC(=O)N1N=C(c2ccc(Cl)cc2)OC1c1ccc(Cl)cc1 (racemic) [listing 1 of 2 here]
22 | – | – | > 453 | – | – | CC(=O)N1N=C(c2ccc(Br)cc2)OC1c1ccc(Cl)cc1 (racemic) [listing 1 of 2 here]
23 | – | – | > 867 | – | – | CC(=O)N1N=C(c2ccc(Cl)cc2)OC1c1ccc(Cl)cc1 (racemic) [listing 2 of 2 here]
24 | Not Active | – | – | Not Active | – | CC(=O)N1N=C(c2ccc(Cl)cc2)O[C@H]1c1ccc(Cl)cc1
25 | Not Active | – | – | Not Active | – | CC(=O)N1N=C(c2ccccc2)OC1c1ccc([N+](=O)[O-])cc1 (stereo not given)
26 | Not Active | – | – | Not Active | – | CC(=O)N1N=C(c2ccccc2)OC1c1ccc(Cl)cc1 (stereo not given)
27 | Not Active | 0.221 | – | – | – | CC(=O)N1N=C(c2ccc(Br)cc2)OC1c1ccc(Cl)cc1 (stereo in doubt; 4s) [listing 1 of 2 here]
28 | – | – | – | – | 0.221 | CC(=O)N1N=C(c2ccc(Br)cc2)OC1c1ccc(Cl)cc1 (racemic) [listing 2 of 2 here]
29 | – | – | > 453 | – | – | CC(=O)N1N=C(c2ccc(Br)cc2)OC1c1ccc(Cl)cc1 (stereo in doubt; 4s) [listing 2 of 2 here]
30 | – | – | > 867 | – | – | CC(=O)N1N=C(c2ccc(Cl)cc2)OC1c1ccc(Cl)cc1 (stereo in doubt; 4p) [listing 1 of 2 here]
31 | Not Active | 0.115 | – | – | – | CC(=O)N1N=C(c2ccc(Cl)cc2)OC1c1ccc(Cl)cc1 (stereo in doubt; 4p) [listing 2 of 2 here]
32 | Not Active | 0.0825 | > 1210 | – | – | CC(=O)N1N=C(c2ccc(Br)cc2)O[C@@H]1c1ccc(Cl)cc1
33 | Not Active | 66.6 | > 1.5 | – | – | CC(=O)N1N=C(c2ccc(C)cc2)OC1c1ccc(C)cc1 (stereo not given)
34 | Not Active | – | – | Not Active | – | CC(=O)N1N=C(c2ccc(C)cc2)OC1c1ccc(Cl)cc1 (stereo not given)
35 | Not Active | – | – | Not Active | – | CC(=O)N1N=C(c2ccc(Br)cc2)O[C@H]1c1ccc(Cl)cc1
36 | Not Active | 0.101 | > 994 | – | – | CC(=O)N1N=C(c2ccc(Cl)cc2)O[C@@H]1c1ccc(Cl)cc1
37 | Not Active | – | – | Not Active | – | CC(=O)N1N=C(c2ccncc2)OC1c1ccc(Cl)cc1 (stereo not given)
38 | Not Active | 74.7 | > 1.34 | – | – | COc1ccc(C2OC(c3ccc(C)cc3)=NN2C(C)=O)cc1 (stereo not given)
39 | Not Active | 0.122 | > 822 | – | – | CC(=O)N1N=C(c2ccc([N+](=O)[O-])cc2)OC1c1ccc(Cl)cc1 (stereo not given)
40 | Not Active | – | – | Not Active | – | CC(=O)N1N=C(c2ccc(C)cc2)OC1c1ccc(N(C)C)cc1 (stereo not given)
